Data published in ChEMBL document CHEMBL5058577, “EUbOPEN Chemogenomics Library 2 (Multiplex)” (2022).

Test system: Fibroblast
Test: Multiplex assay against human fibroblast
Assay type: toxicity, cell-based
Procedure, shortened: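 Imaging took place on a CQ1 microscope at 37°C and 5% CO2 once compound had been added to live cells stained at seeding with Hoechst33342, BioTracker Green Microtubule Cytoskeleton Dye, MitoTracker Red and Annexin V Alexa Fluor 680. CellPathfinder machine-learning gating classed cells as Hoechst high-intensity objects or normal cells, classed normal cells as having healthy, pyknosed or fragmented nuclei, and classed pyknosed cells as mitotic or apoptotic. Tubulin, mitochondrial-mass and membrane-permeability phenotypes are per cents of the healthy-nucleus cells.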

[1] = 12 h, 1 µM, compound concentration 1 uM, replicate 1
[2] = 12 h, 1 µM, compound concentration 1 uM, replicate 2
[3] = 12 h, 10 µM, compound concentration 10 uM, replicate 1
[4] = 12 h, 10 µM, compound concentration 10 uM, replicate 2
[5] = 24 h, 1 µM, compound concentration 1 uM, replicate 1
[6] = 24 h, 1 µM, compound concentration 1 uM, replicate 2
[7] = 24 h, 10 µM, compound concentration 10 uM, replicate 1
[8] = 24 h, 10 µM, compound concentration 10 uM, replicate 2
[9] = 48 h, 1 µM, compound concentration 1 uM, replicate 1
[10] = 48 h, 1 µM, compound concentration 1 uM, replicate 2
[11] = 48 h, 10 µM, compound concentration 10 uM, replicate 1
[12] = 48 h, 10 µM, compound concentration 10 uM, replicate 2

Cc1ccc(OCC(O)C(C)NC(C)C)c2c1CCC2.Cl (stereo unspecified)
Population Apoptotic (%) [1]: 36% | Population Fragmented Nuclei (%) [1]: 10% | Population Healthy Nuclei (%) [1]: 68% | Population Hoechst High Intensity Objects (%) [1]: 0% | Population Membrane Permeable-Phenotype (%) [1]: 0% | Population Mitochondria Different-Phenotype (%) [1]: 3% | Population Mitotic Cells (%) [1]: 63% | Population Normal (%) [1]: 99% | Population Pyknosed Nuclei (%) [1]: 20% | Population Tubulin-Different-Phenotype (%) [1]: 26% | Total Cell Count [1]: 159 | Population Apoptotic (%) [2]: 28% | Population Fragmented Nuclei (%) [2]: 17% | Population Healthy Nuclei (%) [2]: 55% | Population Hoechst High Intensity Objects (%) [2]: 9% | Population Membrane Permeable-Phenotype (%) [2]: 4% | Population Mitochondria Different-Phenotype (%) [2]: 7% | Population Mitotic Cells (%) [2]: 71% | Population Normal (%) [2]: 90% | Population Pyknosed Nuclei (%) [2]: 27% | Population Tubulin-Different-Phenotype (%) [2]: 50% | Total Cell Count [2]: 210 | Population Apoptotic (%) [3]: 47% | Population Fragmented Nuclei (%) [3]: 39% | Population Healthy Nuclei (%) [3]: 47% | Population Hoechst High Intensity Objects (%) [3]: 1% | Population Membrane Permeable-Phenotype (%) [3]: 0% | Population Mitochondria Different-Phenotype (%) [3]: 12% | Population Mitotic Cells (%) [3]: 52% | Population Normal (%) [3]: 98% | Population Pyknosed Nuclei (%) [3]: 12% | Population Tubulin-Different-Phenotype (%) [3]: 52% | Total Cell Count [3]: 138 | Population Apoptotic (%) [4]: 25% | Population Fragmented Nuclei (%) [4]: 33% | Population Healthy Nuclei (%) [4]: 50% | Population Hoechst High Intensity Objects (%) [4]: 2% | Population Membrane Permeable-Phenotype (%) [4]: 7% | Population Mitochondria Different-Phenotype (%) [4]: 17% | Population Mitotic Cells (%) [4]: 74% | Population Normal (%) [4]: 97% | Population Pyknosed Nuclei (%) [4]: 16% | Population Tubulin-Different-Phenotype (%) [4]: 54% | Total Cell Count [4]: 168 | Population Apoptotic (%) [5]: 57% | Population Fragmented Nuclei (%) [5]: 11% | Population Healthy Nuclei (%) [5]: 74% | Population Hoechst High Intensity Objects (%) [5]: 0% | Population Membrane Permeable-Phenotype (%) [5]: 4% | Population Mitochondria Different-Phenotype (%) [5]: 5% | Population Mitotic Cells (%) [5]: 42% | Population Normal (%) [5]: 100% | Population Pyknosed Nuclei (%) [5]: 13% | Population Tubulin-Different-Phenotype (%) [5]: 30% | Total Cell Count [5]: 154 | Population Apoptotic (%) [6]: 20% | Population Fragmented Nuclei (%) [6]: 27% | Population Healthy Nuclei (%) [6]: 46% | Population Hoechst High Intensity Objects (%) [6]: 15% | Population Membrane Permeable-Phenotype (%) [6]: 1% | Population Mitochondria Different-Phenotype (%) [6]: 8% | Population Mitotic Cells (%) [6]: 80% | Population Normal (%) [6]: 84% | Population Pyknosed Nuclei (%) [6]: 26% | Population Tubulin-Different-Phenotype (%) [6]: 52% | Total Cell Count [6]: 201 | Population Apoptotic (%) [7]: 35% | Population Fragmented Nuclei (%) [7]: 39% | Population Healthy Nuclei (%) [7]: 49% | Population Hoechst High Intensity Objects (%) [7]: 1% | Population Membrane Permeable-Phenotype (%) [7]: 1% | Population Mitochondria Different-Phenotype (%) [7]: 13% | Population Mitotic Cells (%) [7]: 64% | Population Normal (%) [7]: 98% | Population Pyknosed Nuclei (%) [7]: 11% | Population Tubulin-Different-Phenotype (%) [7]: 63% | Total Cell Count [7]: 151 | Population Apoptotic (%) [8]: 36% | Population Fragmented Nuclei (%) [8]: 35% | Population Healthy Nuclei (%) [8]: 50% | Population Hoechst High Intensity Objects (%) [8]: 5% | Population Membrane Permeable-Phenotype (%) [8]: 4% | Population Mitochondria Different-Phenotype (%) [8]: 14% | Population Mitotic Cells (%) [8]: 63% | Population Normal (%) [8]: 94% | Population Pyknosed Nuclei (%) [8]: 13% | Population Tubulin-Different-Phenotype (%) [8]: 65% | Total Cell Count [8]: 168 | Population Apoptotic (%) [9]: 64% | Population Fragmented Nuclei (%) [9]: 16% | Population Healthy Nuclei (%) [9]: 71% | Population Hoechst High Intensity Objects (%) [9]: 4% | Population Membrane Permeable-Phenotype (%) [9]: 0% | Population Mitochondria Different-Phenotype (%) [9]: 1% | Population Mitotic Cells (%) [9]: 35% | Population Normal (%) [9]: 95% | Population Pyknosed Nuclei (%) [9]: 11% | Population Tubulin-Different-Phenotype (%) [9]: 23% | Total Cell Count [9]: 155 | Population Apoptotic (%) [10]: 34% | Population Fragmented Nuclei (%) [10]: 37% | Population Healthy Nuclei (%) [10]: 42% | Population Hoechst High Intensity Objects (%) [10]: 11% | Population Membrane Permeable-Phenotype (%) [10]: 5% | Population Mitochondria Different-Phenotype (%) [10]: 8% | Population Mitotic Cells (%) [10]: 65% | Population Normal (%) [10]: 88% | Population Pyknosed Nuclei (%) [10]: 20% | Population Tubulin-Different-Phenotype (%) [10]: 60% | Total Cell Count [10]: 196 | Population Apoptotic (%) [11]: 71% | Population Fragmented Nuclei (%) [11]: 35% | Population Healthy Nuclei (%) [11]: 50% | Population Hoechst High Intensity Objects (%) [11]: 1% | Population Membrane Permeable-Phenotype (%) [11]: 0% | Population Mitochondria Different-Phenotype (%) [11]: 9% | Population Mitotic Cells (%) [11]: 28% | Population Normal (%) [11]: 98% | Population Pyknosed Nuclei (%) [11]: 13% | Population Tubulin-Different-Phenotype (%) [11]: 68% | Total Cell Count [11]: 155 | Population Apoptotic (%) [12]: 60% | Population Fragmented Nuclei (%) [12]: 39% | Population Hoechst High Intensity Objects (%) [12]: 7% | Population Membrane Permeable-Phenotype (%) [12]: 5% | Population Mitochondria Different-Phenotype (%) [12]: 10% | Population Mitotic Cells (%) [12]: 40% | Population Normal (%) [12]: 92% | Population Pyknosed Nuclei (%) [12]: 10% | Population Tubulin-Different-Phenotype (%) [12]: 63% | Total Cell Count [12]: 157
